ChEMBL document CHEMBL1122654, “Phosphorus analogues of gamma-aminobutyric acid, a new class of anticonvulsants” (J Med Chem, 1984)
Calls of active or inactive are those of the source.

Experiments:
[1] = Partition coefficient (logP); assay type: physicochemical; conditions: octanol/water
[2] = biological target: GABA B receptor (Rattus norvegicus) (UniProt Q9Z0U4+O88871); experiment: (§1) Displacement of [3H]GABA from GABA-B binding sites in brain homogenates (relative to 100 uM baclofen) at 100 uM; assay type: tissue-based
Procedure, shortened: (§2)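 Rat brain membrane binding (male Sprague-Dawley) using 10 nM [3H]GABA, with 100 µM isoguvacine present to block GABA-A sites. Test concentration 100 µM. Percent inhibition expressed relative to 100 µM baclofen. Mean of two separate experiments, each in triplicate.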

[3] = biological target: T1, GABA-A receptor; anion channel (Rattus norvegicus) (UniProt O09028+P15431+P18506+P18508+P19969+P20236+P23574+P23576+P28471+P28473+P30191+P62813+P63079+P63138+Q91ZM7+Q9ES14); experiment: Displacement of [3H]-GABA from Gamma-aminobutyric acid A receptor binding sites in brain homogenates (relative to 1 mM GABA) at 100 uM; assay type: tissue-based
Procedure, shortened: (§3)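 Male Sprague-Dawley rat brain, frozen, homogenized in 50 mM Tris-citrate (pH 7.1 at 4 °C). Membranes treated with 0.05% Triton X-100 for 30 min at 37 °C and resuspended at 0.5–1.0 mg/mL protein. Incubated with 8 nM [3H]GABA for 5 min at 4 °C, stopped by centrifugation, and counted by scintillation. Test concentration 100 µM. Expressed as percent of the inhibition given by 1 mM GABA. Mean of two experiments, each in triplicate.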

Rattus norvegicus = species: Rattus norvegicus; experiment: as §1; assay type: tissue-based; procedure, shortened: as §2
Mus musculus [4] = experiment: In vivo anticonvulsant activity against electric shock induced seizures(MES) in mice 0.5 hr after ip administration; active at 600 mg/kg; assay type: functional, organism-based; parameters: dose 600 mg/kg
Mus musculus [5] = experiment: In vivo neurotoxicity at 600 mg/kg, number of animals exhibiting neurotoxicity in the rotarod test / number of animals tested at 0.5 hr; 4/4; assay type: toxicity, organism-based; parameters: dose 600 mg/kg
Mus musculus [6] = experiment: In vivo neurotoxicity at 600 mg/kg, number of animals exhibiting neurotoxicity in the rotarod test / number of animals tested 4 hr; 2/2; assay type: toxicity, organism-based; parameters: dose 600 mg/kg
Mus musculus [7] = experiment: In vivo anticonvulsant activity against electric shock induced seizures(MES) in mice 4 hr after ip administration; + indicates activity at 600 mg/kg.; assay type: functional, organism-based; parameters: dose 600 mg/kg
Mus musculus [8] = experiment: In vivo anticonvulsant activity against electric shock induced seizures(MES) in mice 0.5 hr after ip administration; ++ indicates activity at 300 mg/kg.; assay type: functional, organism-based; parameters: dose 300 mg/kg
Mus musculus [9] = experiment: In vivo neurotoxicity at 600 mg/kg, number of animals exhibiting neurotoxicity in the rotarod test / number of animals tested at 0.5 hr; assay type: toxicity, organism-based; parameters: dose 600 mg/kg
Mus musculus [10] = experiment: In vivo anticonvulsant activity against electric shock induced seizures(MES) in mice 0.5 hr after ip administration; inactive at 600 mg/kg; assay type: functional, organism-based; parameters: dose 600 mg/kg
Mus musculus [11] = experiment: In vivo anticonvulsant activity against pentylene tetrazole seizure threshold(SMC) in mice 0.5 hr after sc administration; inactive at 600 mg/kg; assay type: functional, organism-based; parameters: dose 600 mg/kg
Mus musculus [12] = experiment: In vivo neurotoxicity at 600 mg/kg, number of animals exhibiting neurotoxicity in the rotarod test / number of animals tested 4 hr; assay type: toxicity, organism-based; parameters: dose 600 mg/kg
Mus musculus [13] = experiment: In vivo anticonvulsant activity against pentylene tetrazole seizure threshold(SMC) in mice 4 hr after sc administration; inactive at 600 mg/kg; assay type: functional, organism-based; parameters: dose 600 mg/kg
Mus musculus [14] = experiment: In vivo anticonvulsant activity against electric shock induced seizures(MES) in mice 4 hr after ip administration; inactive at 600 mg/kg; assay type: functional, organism-based; parameters: dose 600 mg/kg
Mus musculus [15] = experiment: In vivo neurotoxicity at 600 mg/kg, number of animals exhibiting neurotoxicity in the rotarod test / number of animals tested at 0.5 hr; 1/4; assay type: toxicity, organism-based; parameters: dose 600 mg/kg
Mus musculus [16] = experiment: In vivo neurotoxicity at 600 mg/kg, number of animals exhibiting neurotoxicity in the rotarod test / number of animals tested 4 hr; 0/2; assay type: toxicity, organism-based; parameters: dose 600 mg/kg
Mus musculus [17] = experiment: In vivo anticonvulsant activity against electric shock induced seizures(MES) in mice 0.5 hr after ip administration; active at 300 mg/kg; assay type: functional, organism-based; parameters: dose 300 mg/kg
Mus musculus [18] = experiment: In vivo anticonvulsant activity against electric shock induced seizures(MES) in mice 4 hr after ip administration; active at 300 mg/kg; assay type: functional, organism-based; parameters: dose 300 mg/kg
Mus musculus [19] = experiment: In vivo anticonvulsant activity against pentylene tetrazole seizure threshold(SMC) in mice 0.5 hr after sc administration; active at 600 mg/kg; assay type: functional, organism-based; parameters: dose 600 mg/kg
[20] = biological target: T1, GABA-A receptor; anion channel (Rattus norvegicus); experiment: Displacement of [3H]GABA from Gamma-aminobutyric acid A receptor binding sites in brain homogenates (relative to 1 mM GABA) at 100 uM; assay type: tissue-based; procedure, shortened: as §3
Mus musculus [21] = experiment: In vivo neurotoxicity at 600 mg/kg, number of animals exhibiting neurotoxicity in the rotarod test / number of animals tested at 0.5 hr; 0/4; assay type: toxicity, organism-based; parameters: dose 600 mg/kg

COP(=O)(OC)Oc1cc(C)c([N+](=O)[O-])c(C)c1
logP [1]: 2.57

CCOP(=S)(OCC)Oc1ccccc1NC(C)=O
inhibition [2]: 35%

CCCCN1C(=O)CCP1(=O)c1ccccc1 (stereo unspecified)
inhibition [3]: 17% | inhibition (Rattus norvegicus): 67%

CC1(C)COP(=S)(c2ccccc2)N1 (stereo unspecified)
inhibition [2]: 15% | Anticonvulsant activity (Mus musculus [4]): active at 600 mg/kg

CC(C)OP(=O)(OC(C)C)c1cccc(N)c1
Toxicity (Mus musculus [5]): 4 | Toxicity (Mus musculus [6]): 2 | Anticonvulsant activity (Mus musculus [7]): activity at 300 mg/kg | Anticonvulsant activity (Mus musculus [8]): activity at 300 mg/kg

NCCCP(=O)(O)O
Toxicity (Mus musculus [9]): Not Active | inhibition [3]: 12% | Anticonvulsant activity (Mus musculus [10]): inactive | Anticonvulsant activity (Mus musculus [11]): inactive | Toxicity (Mus musculus [12]): Not Active | inhibition [2]: 91% | Anticonvulsant activity (Mus musculus [13]): inactive | Anticonvulsant activity (Mus musculus [14]): inactive

CCOP(=O)(OCC)Oc1ccc([N+](=O)[O-])cc1 [PARAOXON]
logP [1]: 1.64

CCOP(=S)(OCC)Oc1ccc(SC)c(Cl)c1
logP [1]: 5.06

CCOP(=S)(OCC)Oc1ccc(SC)cc1Cl
logP [1]: 4.4

COP(=O)(OC)Oc1ccc([N+](=O)[O-])cc1Cl
logP [1]: 1.83

CCOP(=O)(CCCN)OCC
Toxicity (Mus musculus [15]): 1 | Toxicity (Mus musculus [16]): 0

CCOP(=O)(OCC)Oc1ccccc1NC(C)=O
Anticonvulsant activity (Mus musculus [17]): active at 300 mg/kg | Anticonvulsant activity (Mus musculus [18]): active at 300 mg/kg | Anticonvulsant activity (Mus musculus [19]): active at 300 mg/kg

COP(=S)(OC)Oc1ccc([N+](=O)[O-])c(Cl)c1 [CHLORTHION]
logP [1]: 3.45

COP(=S)(OC)Oc1ccc([N+](=O)[O-])cc1Cl [DICAPTHON]
logP [1]: 3.44

COP(=S)(OC)Oc1cccc(NC(C)=O)c1
inhibition [20]: inactive

COP(=S)(OC)Oc1ccc([N+](=O)[O-])c(C(C)C)c1
logP [1]: 4.05

COP(=O)(OC)Oc1ccc([N+](=O)[O-])c(Cl)c1
logP [1]: 1.83

CC(CNP(=O)(Oc1ccccc1)Oc1ccccc1)NP(=O)(Oc1ccccc1)Oc1ccccc1 (stereo unspecified)
inhibition [2]: 20%

Nc1cccc(P(=O)(O)O)c1
Toxicity (Mus musculus [16]): 0 | Toxicity (Mus musculus [21]): 0

Nc1cccc(P(=O)(Oc2ccccc2)Oc2ccccc2)c1
inhibition [2]: 51%
